Results taken from ChEMBL document CHEMBL4622869, “Discovery and structure-activity relationships study of positive allosteric modulators of the M3 muscarinic acetylcholine receptor” (Bioorg Med Chem, 2020).

How the values were obtained:
[1] = molecular target: Muscarinic acetylcholine receptor M3 (Rattus norvegicus) (UniProt P08483); test: (§1) Positive allosteric modulation of recombinant rat muscarinic acetylcholine receptor M3 expressed in CHOK1 cells assessed as increase in carbachol-induced intracellular calcium flux at 10 uM preincubated for 5 mins followed by carbachol addition by Fluo4-AM dye based FLIPR assay relative to carbachol; format: functional, cell-based; settings: CHO-K1
Muscarinic acetylcholine receptor M3 (Rattus norvegicus), sequence (P08483 whole entry, looked up): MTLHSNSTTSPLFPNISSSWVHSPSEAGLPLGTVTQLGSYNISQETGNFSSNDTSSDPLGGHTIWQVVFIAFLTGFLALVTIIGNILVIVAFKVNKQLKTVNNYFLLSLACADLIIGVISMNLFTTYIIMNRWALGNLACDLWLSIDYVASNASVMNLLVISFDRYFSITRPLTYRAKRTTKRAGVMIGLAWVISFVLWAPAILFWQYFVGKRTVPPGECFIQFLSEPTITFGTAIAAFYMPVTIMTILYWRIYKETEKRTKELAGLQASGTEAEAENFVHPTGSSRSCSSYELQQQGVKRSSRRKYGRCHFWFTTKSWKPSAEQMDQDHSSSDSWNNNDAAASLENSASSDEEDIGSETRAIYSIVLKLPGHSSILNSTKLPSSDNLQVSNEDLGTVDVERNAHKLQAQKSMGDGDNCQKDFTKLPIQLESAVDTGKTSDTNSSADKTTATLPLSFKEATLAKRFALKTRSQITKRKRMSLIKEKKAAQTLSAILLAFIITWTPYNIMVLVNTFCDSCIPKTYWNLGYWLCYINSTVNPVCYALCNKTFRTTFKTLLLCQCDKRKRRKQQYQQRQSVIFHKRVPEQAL
Outline: (§2)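 CHO-K1 cells stably expressing human or rat M1–M5; M2 and M4 lines also co-express human Gα16. Cells loaded with 3.1 μM Fluo-4 AM in HBSS/20 mM HEPES pH 7.5/BSA/2.5 mM probenecid for ~2 h at room temperature. Test substance at 10 μM final, then carbachol (0.0024 nM–100 μM) ~5 min later; Ca2+ read by FLIPR Tetra. Fold shift = carbachol EC50 without / with test substance, from logistic fits.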

[2] = molecular target: T1, Muscarinic acetylcholine receptor M1 (Rattus norvegicus) (UniProt P08482); test: Positive allosteric modulation of recombinant rat muscarinic acetylcholine receptor M1 expressed in CHOK1 cells assessed as increase in carbachol-induced intracellular calcium flux at 10 uM preincubated for 5 mins followed by carbachol addition by Fluo4-AM dye based FLIPR assay relative to carbachol; format: functional, cell-based; settings: CHO-K1; outline: as §2
T1 sequence (whole entry): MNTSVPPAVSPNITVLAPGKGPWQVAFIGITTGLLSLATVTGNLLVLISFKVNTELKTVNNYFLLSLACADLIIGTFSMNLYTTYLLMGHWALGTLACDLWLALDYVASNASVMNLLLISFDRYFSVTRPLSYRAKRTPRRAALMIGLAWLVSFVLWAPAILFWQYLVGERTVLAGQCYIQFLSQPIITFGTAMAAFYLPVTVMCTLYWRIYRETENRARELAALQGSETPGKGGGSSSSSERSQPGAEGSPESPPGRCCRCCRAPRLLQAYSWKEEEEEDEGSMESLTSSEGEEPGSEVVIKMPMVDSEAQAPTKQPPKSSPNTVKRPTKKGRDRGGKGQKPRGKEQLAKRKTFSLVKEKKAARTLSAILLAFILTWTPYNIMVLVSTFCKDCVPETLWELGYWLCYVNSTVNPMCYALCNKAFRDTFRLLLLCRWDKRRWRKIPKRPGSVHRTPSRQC

[3] = molecular target: Muscarinic acetylcholine receptor M3 (Homo sapiens) (UniProt P20309); test: as §1, with “human” for “rat”; format: functional, cell-based; settings: CHO-K1; outline: as §2
Muscarinic acetylcholine receptor M3 (Homo sapiens), sequence (P20309 whole entry, looked up): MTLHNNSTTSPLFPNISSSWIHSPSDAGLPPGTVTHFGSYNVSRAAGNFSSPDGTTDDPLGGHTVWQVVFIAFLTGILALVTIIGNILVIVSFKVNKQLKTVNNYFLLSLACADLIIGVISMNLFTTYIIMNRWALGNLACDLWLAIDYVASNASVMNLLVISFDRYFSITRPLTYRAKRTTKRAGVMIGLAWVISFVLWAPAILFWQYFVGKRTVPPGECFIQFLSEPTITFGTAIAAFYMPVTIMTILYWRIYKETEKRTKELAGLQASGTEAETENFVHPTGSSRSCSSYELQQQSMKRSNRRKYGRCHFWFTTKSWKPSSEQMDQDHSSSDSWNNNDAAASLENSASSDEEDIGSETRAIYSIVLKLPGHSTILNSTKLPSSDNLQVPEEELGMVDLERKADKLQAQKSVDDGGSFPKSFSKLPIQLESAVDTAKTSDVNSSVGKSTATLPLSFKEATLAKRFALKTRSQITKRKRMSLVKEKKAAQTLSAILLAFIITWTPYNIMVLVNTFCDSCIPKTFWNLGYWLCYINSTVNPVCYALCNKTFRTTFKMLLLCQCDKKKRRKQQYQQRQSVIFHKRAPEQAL

[4] = molecular target: T2, Muscarinic acetylcholine receptor M5 (Rattus norvegicus) (UniProt P08911); test: Positive allosteric modulation of recombinant rat muscarinic acetylcholine receptor M5 expressed in CHOK1 cells assessed as increase in carbachol-induced intracellular calcium flux at 10 uM preincubated for 5 mins followed by carbachol addition by Fluo4-AM dye based FLIPR assay relative to carbachol; format: functional, cell-based; settings: CHO-K1; outline: as §2
T2 sequence (whole entry): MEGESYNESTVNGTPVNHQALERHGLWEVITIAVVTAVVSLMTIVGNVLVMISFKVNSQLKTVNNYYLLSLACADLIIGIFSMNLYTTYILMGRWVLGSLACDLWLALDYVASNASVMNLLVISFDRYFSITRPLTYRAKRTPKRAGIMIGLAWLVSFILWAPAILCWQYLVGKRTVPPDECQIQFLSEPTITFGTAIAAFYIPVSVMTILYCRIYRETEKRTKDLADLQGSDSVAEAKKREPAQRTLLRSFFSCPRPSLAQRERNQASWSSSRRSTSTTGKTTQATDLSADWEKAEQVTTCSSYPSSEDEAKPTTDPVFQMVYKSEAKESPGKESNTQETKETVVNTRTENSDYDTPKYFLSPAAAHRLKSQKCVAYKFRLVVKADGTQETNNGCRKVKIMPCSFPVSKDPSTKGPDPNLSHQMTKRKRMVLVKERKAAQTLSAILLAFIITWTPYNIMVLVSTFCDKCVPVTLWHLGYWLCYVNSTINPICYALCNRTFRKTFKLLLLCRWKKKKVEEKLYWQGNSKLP

[5] = Volume of distribution at steady state in Crl:CD(SD) rat at 0.3 mg/kg, iv measured up to 24 hrs by LC-MS/MS analysis; format: ADME, organism-based; settings: in vivo, read-out: Vdss
Outline: (§3)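 Male Crl:CD(SD) rats, 8 weeks old, food deprived (n=4); iv 0.3 mg/kg or po 1 mg/kg in DMF/propylene glycol/water for injection (1/1/8) containing 1 M NaOH (2 equivalents). Plasma sampled to 24 h, assayed by validated LC-MS/MS. Parameters from each animal by noncompartmental analysis, reported as means.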

[6] = Oral bioavailability in Crl:CD(SD) rat at 1 mg/kg measured up to 24 hrs by LC-MS/MS analysis; format: ADME, organism-based; settings: in vivo; outline: as §3
[7] = molecular target: Muscarinic acetylcholine receptor M3 (Rattus norvegicus) (UniProt P08483); test: Positive allosteric modulation of muscarinic acetylcholine receptor M3 in Sprague-Dawley rat urinary bladder assessed as increase in 8 Hz electrical field stimulation-induced bladder contraction by measuring tension of isolated bladder contraction at 1 uM (reference value: 2.21 +/- 0.26 g)
Outline: (§4)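 Female Sprague-Dawley rats, 9–10 weeks old. Longitudinal bladder strips (~10×2 mm) in Krebs at 37°C, gassed with 95% O2/5% CO2. EFS at 8 Hz, 10 s trains, 0.3 ms pulses, voltage set to give about half-maximal response. Drug added cumulatively at 1, 3 and 10 μM, 10 stimulations per concentration. Contraction = peak minus basal tone, averaged over the last 3 contractions and compared with pre-drug value (n=7).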

[8] = molecular target: Muscarinic acetylcholine receptor M3 (Rattus norvegicus) (UniProt P08483); test: Positive allosteric modulation of muscarinic acetylcholine receptor M3 in Sprague-Dawley rat urinary bladder assessed as increase in 8 Hz electrical field stimulation-induced bladder contraction by measuring tension of isolated bladder contraction at 3 uM (reference value: 2.21 +/- 0.26 g); outline: as §4
[9] = AUCinfinity in Crl:CD(SD) rat at 0.3 mg/kg, iv measured up to 24 hrs by LC-MS/MS analysis; format: ADME, organism-based; set-up: dose 0.3 mg/kg, route intravenous, time infinity; settings: in vivo; outline: as §3
[10] = molecular target: Muscarinic acetylcholine receptor M3 (Rattus norvegicus) (UniProt P08483); test: Positive allosteric modulation of muscarinic acetylcholine receptor M3 in Sprague-Dawley rat urinary bladder assessed as increase in 8 Hz electrical field stimulation-induced bladder contraction by measuring tension of isolated bladder contraction at 10 uM (reference value: 2.21 +/- 0.26 g); outline: as §4
[11] = Half life in Crl:CD(SD) rat at 1 mg/kg, po measured up to 24 hrs by LC-MS/MS analysis; format: ADME, organism-based; settings: in vivo; outline: as §3
[12] = Total clearance in Crl:CD(SD) rat at 0.3 mg/kg, iv measured up to 24 hrs by LC-MS/MS analysis; format: ADME, organism-based; settings: in vivo; outline: as §3

- fold change (FC) [1]: 158
- fold change (FC) [2]: 2.1
- fold change (FC) [3]: 269
- fold change (FC) [4]: 110
- Vd [5]: 1.59 L/kg
- bioavailability [6]: 19%
- Activity [7]: 2.34 g
- Activity [8]: 2.79 g
- AUC(0-inf) [9]: 330 ng·h/mL
- Activity [10]: 3.49 g
- half-life [11]: 2.16 h
- clearance [12]: 15.3 mL/min/kg
Structure (SMILES): CC[C@@H]1CCCN1Cc1sc(NC(=O)c2cnc(N3CCC(C(=O)O)CC3)cn2)nc1-c1ccc(OC)c(C(F)(F)F)c1.Cl.Cl
